Square brackets hold non-standard residues; d marks the D form. Peptide text beside a SMILES is read from it. aThr = C[C@H](O)[C@H](N)C(=O)O
Tests used:
[1] = biological target: Ribonucleoside-diphosphate reductase RR1 (Homo sapiens) (UniProt P23921+Q7LG56+P31350); assay: Relative inhibitory potency against mammalian ribonucleotide reductase; type: protein-complex assay
[2] = biological target: T1, Ribonucleoside-diphosphate reductase RR1 (Homo sapiens, UniProt P23921+P31350+Q7LG56); assay: Inhibition of mammalian ribonucleotide reductase; type: protein-complex assay
T1 sequence (P23921 whole entry): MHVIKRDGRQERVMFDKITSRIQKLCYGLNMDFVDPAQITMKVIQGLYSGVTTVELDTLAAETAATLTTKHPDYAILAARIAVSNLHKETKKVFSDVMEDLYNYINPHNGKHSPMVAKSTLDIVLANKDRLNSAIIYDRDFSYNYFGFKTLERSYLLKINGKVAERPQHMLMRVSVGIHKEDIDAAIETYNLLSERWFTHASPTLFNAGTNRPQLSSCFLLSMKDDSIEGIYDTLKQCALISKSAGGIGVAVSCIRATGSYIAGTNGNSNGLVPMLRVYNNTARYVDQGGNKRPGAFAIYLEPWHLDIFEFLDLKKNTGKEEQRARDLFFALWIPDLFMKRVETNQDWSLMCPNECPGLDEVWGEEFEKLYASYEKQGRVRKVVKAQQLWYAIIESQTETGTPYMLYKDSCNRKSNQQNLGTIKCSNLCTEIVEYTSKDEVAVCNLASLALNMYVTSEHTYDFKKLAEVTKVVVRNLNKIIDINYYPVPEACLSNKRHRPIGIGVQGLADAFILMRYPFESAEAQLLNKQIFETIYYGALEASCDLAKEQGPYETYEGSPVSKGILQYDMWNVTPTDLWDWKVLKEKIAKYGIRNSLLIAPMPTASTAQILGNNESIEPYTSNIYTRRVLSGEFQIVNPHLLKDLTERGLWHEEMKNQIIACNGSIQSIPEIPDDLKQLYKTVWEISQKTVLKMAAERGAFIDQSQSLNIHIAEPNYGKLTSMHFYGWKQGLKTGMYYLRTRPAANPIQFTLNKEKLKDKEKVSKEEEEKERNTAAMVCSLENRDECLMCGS
T1 sequence (Q7LG56 whole entry): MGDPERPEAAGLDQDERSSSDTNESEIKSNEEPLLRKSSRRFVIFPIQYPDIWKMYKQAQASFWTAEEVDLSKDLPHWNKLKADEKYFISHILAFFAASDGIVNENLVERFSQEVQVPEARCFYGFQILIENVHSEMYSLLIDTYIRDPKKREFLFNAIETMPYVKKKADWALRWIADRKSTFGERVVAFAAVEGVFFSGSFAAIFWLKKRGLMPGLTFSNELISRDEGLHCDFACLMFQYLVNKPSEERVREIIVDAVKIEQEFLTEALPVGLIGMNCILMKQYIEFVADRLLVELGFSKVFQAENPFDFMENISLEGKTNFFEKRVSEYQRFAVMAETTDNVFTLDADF
T1 sequence (P31350 whole entry): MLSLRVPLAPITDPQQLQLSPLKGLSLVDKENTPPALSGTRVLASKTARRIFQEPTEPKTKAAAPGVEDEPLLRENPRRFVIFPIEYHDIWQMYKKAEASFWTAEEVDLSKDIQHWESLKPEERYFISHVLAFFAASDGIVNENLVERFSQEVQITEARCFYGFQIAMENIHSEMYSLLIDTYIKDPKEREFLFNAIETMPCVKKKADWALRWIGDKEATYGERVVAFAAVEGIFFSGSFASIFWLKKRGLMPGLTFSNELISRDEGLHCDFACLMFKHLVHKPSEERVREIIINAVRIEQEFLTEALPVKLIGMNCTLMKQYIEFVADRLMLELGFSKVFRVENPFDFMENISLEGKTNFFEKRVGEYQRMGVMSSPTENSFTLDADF
How it was run: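 Calf thymus R1 (1 μg) with cloned mouse R2 (2 μg) expressed in E. coli from pET-M2. CDP reduction was run at 35 °C with DTT as reductant. [³H]dCDP was separated on aminophenylboronate and counted by scintillation.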

Row | Molecule | RI [1] | IC50 [2]
1 | CC(=O)N[C@@H](Cc1ccccc1)C(=O)N[C@H](C(=O)N[C@@H](CC(C)C)C(=O)N[C@@H](CC(=O)O)C(=O)N[C@@H](C)C(=O)N[C@@H](CC(C)C)C(=O)N[C@@H](Cc1ccccc1)C(=O)O)[C@H](C)O | 34% | –
2 | Ac-LDADF-OH | < 3% | > 400 µM
3 | CC(=O)N[C@@H](Cc1ccccc1)C(=O)N[C@H](C(=O)N[C@@H](CC(C)C)C(=O)N[C@@H](C)C(=O)N[C@@H](C)C(=O)N[C@@H](CC(=O)O)C(=O)N[C@@H](Cc1ccccc1)C(=O)O)[C@H](C)O | 2.9% | –
4 | CC(=O)N[C@@H](CO)C(=O)N[C@@H](Cc1ccccc1)C(=O)N[C@H](C(=O)N[C@@H](CC(C)C)C(=O)N[C@@H](CC(=O)O)C(=O)N[C@@H](C)C(=O)N[C@@H](CC(=O)O)C(=O)N[C@@H](Cc1ccccc1)C(=O)O)[C@H](C)O | 100% | –
5 | CC(=O)N[C@@H](CC(N)=O)C(=O)N[C@@H](CO)C(=O)N[C@@H](Cc1ccccc1)C(=O)N[C@H](C(=O)N[C@@H](CC(C)C)C(=O)N[C@@H](CC(=O)O)C(=O)N[C@@H](C)C(=O)N[C@@H](CC(=O)O)C(=O)N[C@@H](Cc1ccccc1)C(=O)O)[C@H](C)O | 100% | –
6 | CC(=O)N[C@@H](Cc1ccccc1)C(=O)N[C@H](C(=O)N[C@@H](CC(C)C)C(=O)N[C@@H](CC(=O)O)C(=O)N[C@@H](C)C(=O)N[C@@H](CC(=O)O)C(=O)N[C@@H](Cc1ccccc1)C(=O)O)[C@H](C)O (Ac-F[aThr]LDADF-OH) | 100% | –
7 | CC(=O)N[C@@H](Cc1ccccc1)C(=O)N[C@H](C(=O)N[C@@H](CC(C)C)C(=O)N[C@@H](CC(=O)O)C(=O)N[C@@H](C)C(=O)N[C@@H](CCC(=O)O)C(=O)N[C@@H](Cc1ccccc1)C(=O)O)[C@H](C)O | 1.7% | –
8 | CC(=O)N[C@@H](Cc1ccccc1)C(=O)N[C@H](C(=O)N[C@@H](CC(C)C)C(=O)N[C@@H](CC(=O)O)C(=O)N[C@@H](C)C(=O)N[C@@H](C)C(=O)N[C@@H](Cc1ccccc1)C(=O)O)[C@H](C)O | 28% | –
9 | CC(=O)N[C@@H](Cc1ccccc1)C(=O)N[C@H](C(=O)N[C@@H](CC(C)C)C(=O)N[C@@H](CC(=O)O)C(=O)N[C@@H](C)C(=O)N[C@@H](CC(=O)O)C(=O)N[C@@H](Cc1ccccc1)C(=O)N[C@@H](C)C(=O)N[C@@H](C)C(=O)O)[C@H](C)O (Ac-F[aThr]LDADFAA-OH) | 2.1% | –
10 | CC(=O)N[C@@H](Cc1ccc(N=[N+]=[N-])cc1)C(=O)N[C@H](C(=O)N[C@@H](CC(C)C)C(=O)N[C@@H](CC(=O)O)C(=O)N[C@@H](C)C(=O)N[C@@H](CC(=O)O)C(=O)N[C@@H](Cc1ccccc1)C(=O)O)[C@H](C)O | 10% | –
11 | CC(=O)N[C@@H](Cc1ccccc1)C(=O)N[C@H](C(=O)N[C@@H](CC(C)C)C(=O)N[C@@H](CC(=O)O)C(=O)N[C@@H](C)C(=O)N[C@@H](CC(=O)O)C(=O)N[C@@H](CC(C)C)C(=O)O)[C@H](C)O (Ac-F[aThr]LDADL-OH) | < 3% | –
12 | CC(=O)N[C@@H](Cc1ccccc1)C(=O)N[C@H](C(=O)N[C@@H](CC(C)C)C(=O)N[C@@H](CC(=O)O)C(=O)N[C@@H](C)C(=O)N[C@@H](CC(N)=O)C(=O)N[C@@H](Cc1ccccc1)C(=O)O)[C@H](C)O | 23% | –
13 | Ac-FLDADF-OH | 2.5% | –
14 | CC(=O)N[C@@H](Cc1ccccc1)C(=O)N[C@H](C(=O)N[C@@H](CC(C)C)C(=O)N[C@@H](CC(N)=O)C(=O)N[C@@H](C)C(=O)N[C@@H](CC(=O)O)C(=O)N[C@@H](Cc1ccccc1)C(=O)O)[C@H](C)O | 40% | –
15 | CC(=O)N[C@@H](Cc1ccccc1)C(=O)N[C@H](C(=O)N[C@@H](CC(C)C)C(=O)N[C@@H](CC(=O)O)C(=O)NCC(=O)N[C@@H](CC(=O)O)C(=O)N[C@@H](Cc1ccccc1)C(=O)O)[C@H](C)O | 9% | –
16 | CC(=O)N[C@@H](Cc1ccccc1)C(=O)N[C@H](C(=O)N[C@@H](CC(C)C)C(=O)N[C@@H](CC(=O)O)C(=O)N[C@@H](CC(C)C)C(=O)N[C@@H](CC(=O)O)C(=O)N[C@@H](Cc1ccccc1)C(=O)O)[C@H](C)O | 35% | –
17 | CC(=O)N[C@@H](Cc1ccc(N)cc1)C(=O)N[C@H](C(=O)N[C@@H](CC(C)C)C(=O)N[C@@H](CC(=O)O)C(=O)N[C@@H](C)C(=O)N[C@@H](CC(=O)O)C(=O)N[C@@H](Cc1ccccc1)C(=O)O)[C@H](C)O | 10% | –
18 | CC(=O)N[C@@H](CC(C)C)C(=O)N[C@H](C(=O)N[C@@H](CC(C)C)C(=O)N[C@@H](CC(=O)O)C(=O)N[C@@H](C)C(=O)N[C@@H](CC(=O)O)C(=O)N[C@@H](Cc1ccccc1)C(=O)O)[C@H](C)O (Ac-L[aThr]LDADF-OH) | < 3% | –
19 | H-FTLDADF-OH | – | > 400 µM
20 | CC(=O)N[C@H](C(=O)N[C@@H](CC(C)C)C(=O)N[C@@H](CC(=O)O)C(=O)N[C@@H](C)C(=O)N[C@@H](CC(=O)O)C(=O)N[C@@H](Cc1ccccc1)C(=O)O)[C@H](C)O | < 3% | –
21 | CC(C)C[C@H](NC(=O)[C@@H](NC(=O)[C@@H](N)Cc1ccccc1)[C@H](C)O)C(=O)N[C@@H](CC(=O)O)C(=O)N[C@@H](C)C(=O)N[C@@H](CC(=O)O)C(=O)N[C@@H](Cc1ccccc1)C(=O)O (H-F[aThr]LDADF-OH) | < 3% | –
22 | CC(=O)N[C@@H](Cc1ccccc1)C(=O)N[C@H](C(=O)N[C@@H](C)C(=O)N[C@@H](CC(=O)O)C(=O)N[C@@H](C)C(=O)N[C@@H](CC(=O)O)C(=O)N[C@@H](Cc1ccccc1)C(=O)O)[C@H](C)O | 4.9% | –
23 | CC(=O)N[C@@H](Cc1ccccc1)C(=O)N[C@H](C(=O)N[C@@H](CC(C)C)C(=O)N[C@@H](CC(=O)O)C(=O)N[C@@H](CC(=O)O)C(=O)N[C@@H](Cc1ccccc1)C(=O)O)[C@H](C)O | 3% | –
24 | CC(=O)N[C@@H](Cc1ccccc1)C(=O)N[C@H](C(=O)N[C@@H](CC(C)C)C(=O)N[C@@H](CC(=O)O)C(=O)N[C@@H](Cc1ccccc1)C(=O)O)[C@H](C)O | 2.5% | –
25 | Ac-LTLDADF-OH | – | > 400 µM
26 | CC(=O)N[C@@H](Cc1ccccc1)C(=O)N[C@H](C(=O)N[C@@H](Cc1ccccc1)C(=O)N[C@@H](CC(=O)O)C(=O)N[C@@H](C)C(=O)N[C@@H](CC(=O)O)C(=O)N[C@@H](Cc1ccccc1)C(=O)O)[C@H](C)O | 18% | –
27 | CC(C)C[C@H](NC(=O)[C@@H](NC(=O)[C@H](Cc1ccccc1)NC(=O)[C@@H](N)CO)[C@H](C)O)C(=O)N[C@@H](CC(=O)O)C(=O)N[C@@H](C)C(=O)N[C@@H](CC(=O)O)C(=O)N[C@@H](Cc1ccccc1)C(=O)O | 25% | –
28 | Ac-FTLDADL-OH | – | > 400 µM
29 | CC(=O)N[C@@H](Cc1ccccc1)C(=O)N[C@H](C(=O)N[C@H](C(=O)N[C@@H](CC(=O)O)C(=O)N[C@@H](C)C(=O)N[C@@H](CC(=O)O)C(=O)N[C@@H](Cc1ccccc1)C(=O)O)C(C)C)[C@H](C)O | 35% | –
30 | CC(=O)N[C@H](C(=O)N[C@@H](CC(C)C)C(=O)N[C@@H](CC(=O)O)C(=O)N[C@@H](C)C(=O)N[C@@H](CC(=O)O)C(=O)N[C@@H](Cc1ccccc1)C(=O)O)[C@@H](C)O | – | > 400 µM
